Source: ChEMBL document CHEMBL3244142, “Antifungal properties of 2-bromo-3-fluorosuccinic acid esters and related compounds” (1977)
≈ marks a conversion by molar mass, not a printed value. Calls of active or inactive are those of the source. The rule behind the calls is not given here.

Columns and labels:
Aspergillus niger [1] = test: Antifungal activity against Aspergillus niger ATCC 1004 at <100 ug/ml at pH 5.6 after 5 days in presence of 10% beef serum; type: functional, organism-based
Outline: (§1)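 Agar-dilution MIC in Sabouraud dextrose agar at pH 5.6 or 7.0, with or without 10% beef serum. Plates were incubated at 28 °C for 5 days. MIC is the lowest concentration (µg/mL) giving 100% inhibition. Steps were 1 µg/mL up to 10, 2 µg/mL from 10–20, and 10 µg/mL from 20–100; 100 µg/mL was the top level, and no inhibition there is scored as >100.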

Aspergillus niger [2] = test: Antifungal activity against Aspergillus niger ATCC 1004 at <100 ug/ml at pH 7 after 5 days in absence of 10% beef serum; type: functional, organism-based; outline: as §1
Aspergillus niger [3] = test: Antifungal activity against Aspergillus niger ATCC 1004 at <100 ug/ml at pH 7 after 5 days in presence of 10% beef serum; type: functional, organism-based; outline: as §1
[4] = test system: Trichophyton mentagrophytes; test: Antifungal activity against Trichophyton mentagrophytes ATCC 9129 at pH 5.6 after 5 days in absence of 10% beef serum; type: functional; conditions: Trichophyton mentagrophytes, ATCC 9129, 120 h; read-out: MIC; outline: as §1
[5] = test system: Trichophyton mentagrophytes; test: Antifungal activity against Trichophyton mentagrophytes ATCC 9129 at <100 ug/ml at pH 5.6 after 5 days in presence of 10% beef serum; type: functional, organism-based; outline: as §1
[6] = test system: Trichophyton mentagrophytes; test: Antifungal activity against Trichophyton mentagrophytes ATCC 9129 at <100 ug/ml at pH 7 after 5 days in absence of 10% beef serum; type: functional, organism-based; outline: as §1
[7] = test system: Trichophyton mentagrophytes; test: Antifungal activity against Trichophyton mentagrophytes ATCC 9129 at <100 ug/ml at pH 7 after 5 days in presence of 10% beef serum; type: functional, organism-based; outline: as §1
Aspergillus niger [8] = test: Antifungal activity against Aspergillus niger ATCC 1004 at <100 ug/ml at pH 5.6 after 5 days in absence of 10% beef serum; type: functional, organism-based; outline: as §1
Mucor mucedo [9] = test: Antifungal activity against Mucor mucedo ATCC 7941 at pH 7 after 20 h in absence of 10% beef serum; conditions: ATCC 7941, 20 h
Mucor mucedo [10] = test: Antifungal activity against Mucor mucedo ATCC 7941 at pH 5.6 after 20 h in absence of 10% beef serum; conditions: ATCC 7941, 20 h
Mucor mucedo [11] = test: Antifungal activity against Mucor mucedo ATCC 7941 at pH 5.6 after 20 h in presence of 10% beef serum; conditions: ATCC 7941, 20 h
Mucor mucedo [12] = test: Antifungal activity against Mucor mucedo ATCC 7941 at <100 ug/ml at pH 7 after 20 h in presence of 10% beef serum
Candida albicans [13] = test: Antifungal activity against Candida albicans ATCC 10231 at <100 ug/ml at pH 7 after 20 h in absence of 10% beef serum
Candida albicans [14] = test: Antifungal activity against Candida albicans ATCC 10231 at <100 ug/ml at pH 7 after 20 h in presence of 10% beef serum
Candida albicans [15] = test: Antifungal activity against Candida albicans ATCC 10231 at <100 ug/ml at pH 5.6 after 20 h in absence of 10% beef serum
Candida albicans [16] = test: Antifungal activity against Candida albicans ATCC 10231 at <100 ug/ml at pH 5.6 after 20 h in presence of 10% beef serum
Aspergillus niger [17] = test: Antifungal activity against Aspergillus niger ATCC 1004 at pH 5.6 after 5 days in presence of 10% beef serum; type: functional; conditions: Aspergillus niger, ATCC 1004, 120 h; read-out: MIC; outline: as §1
Aspergillus niger [18] = test: Antifungal activity against Aspergillus niger ATCC 1004 at pH 7 after 5 days in absence of 10% beef serum; type: functional; conditions: Aspergillus niger, ATCC 1004, 120 h; read-out: MIC; outline: as §1
Aspergillus niger [19] = test: Antifungal activity against Aspergillus niger ATCC 1004 at pH 7 after 5 days in presence of 10% beef serum; type: functional; conditions: Aspergillus niger, ATCC 1004, 120 h; read-out: MIC; outline: as §1
[20] = test system: Trichophyton mentagrophytes; test: Antifungal activity against Trichophyton mentagrophytes ATCC 9129 at pH 5.6 after 5 days in presence of 10% beef serum; type: functional; conditions: Trichophyton mentagrophytes, ATCC 9129, 120 h; read-out: MIC; outline: as §1
[21] = test system: Trichophyton mentagrophytes; test: Antifungal activity against Trichophyton mentagrophytes ATCC 9129 at pH 7 after 5 days in absence of 10% beef serum; type: functional; conditions: Trichophyton mentagrophytes, ATCC 9129, 120 h; read-out: MIC; outline: as §1
[22] = test system: Trichophyton mentagrophytes; test: Antifungal activity against Trichophyton mentagrophytes ATCC 9129 at pH 7 after 5 days in presence of 10% beef serum; type: functional; conditions: Trichophyton mentagrophytes, ATCC 9129, 120 h; read-out: MIC; outline: as §1
Aspergillus niger [23] = test: Antifungal activity against Aspergillus niger ATCC 1004 at pH 5.6 after 5 days in absence of 10% beef serum; type: functional; conditions: Aspergillus niger, ATCC 1004, 120 h; read-out: MIC; outline: as §1
Mucor mucedo [24] = test: Antifungal activity against Mucor mucedo ATCC 7941 at pH 7 after 20 h in presence of 10% beef serum; conditions: ATCC 7941, 20 h
Candida albicans [25] = test: Antifungal activity against Candida albicans ATCC 10231 at pH 7 after 20 h in absence of 10% beef serum; conditions: ATCC 10231, 20 h
Candida albicans [26] = test: Antifungal activity against Candida albicans ATCC 10231 at pH 7 after 20 h in presence of 10% beef serum; conditions: ATCC 10231, 20 h
Candida albicans [27] = test: Antifungal activity against Candida albicans ATCC 10231 at pH 5.6 after 20 h in absence of 10% beef serum; conditions: ATCC 10231, 20 h
Candida albicans [28] = test: Antifungal activity against Candida albicans ATCC 10231 at pH 5.6 after 20 h in presence of 10% beef serum; conditions: ATCC 10231, 20 h
Mucor mucedo [29] = test: Antifungal activity against Mucor mucedo ATCC 7941 at <100 ug/ml at pH 7 after 20 h in absence of 10% beef serum
Mucor mucedo [30] = test: Antifungal activity against Mucor mucedo ATCC 7941 at <100 ug/ml at pH 5.6 after 20 h in absence of 10% beef serum
Mucor mucedo [31] = test: Antifungal activity against Mucor mucedo ATCC 7941 at <100 ug/ml at pH 5.6 after 20 h in presence of 10% beef serum

Row | SMILES | MIC [4] | MIC (Mucor mucedo [9]) | MIC (Mucor mucedo [10]) | MIC (Mucor mucedo [11]) | MIC (Aspergillus niger [17]) | MIC (Aspergillus niger [18]) | MIC (Aspergillus niger [19]) | MIC [20] | MIC [21] | MIC [22] | MIC (Aspergillus niger [23]) | MIC (Mucor mucedo [24]) | MIC (Candida albicans [25]) | MIC (Candida albicans [26]) | MIC (Candida albicans [27]) | MIC (Candida albicans [28]) | other results
1 | COC(=O)C#CC(=O)OC | 40 µg/mL (≈ 281 µM) | 70 µg/mL (≈ 493 µM) | 8 µg/mL (≈ 56.3 µM) | 30 µg/mL | – | – | – | – | – | – | – | – | – | – | – | – | inhibition (Aspergillus niger [1]): inactive; inhibition (Aspergillus niger [2]): inactive; inhibition (Aspergillus niger [3]): inactive; inhibition [5]: inactive; inhibition [6]: inactive; inhibition [7]: inactive; inhibition (Aspergillus niger [8]): inactive; inhibition (Mucor mucedo [12]): inactive; inhibition (Candida albicans [13]): inactive; inhibition (Candida albicans [14]): inactive; inhibition (Candida albicans [15]): inactive; inhibition (Candida albicans [16]): inactive
2 | CCCOC(=O)[C@@H](F)[C@@H](Br)C(=O)OCCC (relative stereo) | < 1 µg/mL | 3 µg/mL (≈ 10 µM) | < 1 µg/mL | 14 µg/mL | 18 µg/mL | 40 µg/mL (≈ 134 µM) | 60 µg/mL | 5 µg/mL | 2 µg/mL (≈ 6.69 µM) | 14 µg/mL | 18 µg/mL (≈ 60.2 µM) | 14 µg/mL | 4 µg/mL (≈ 13.4 µM) | 14 µg/mL | 3 µg/mL (≈ 10 µM) | 5 µg/mL | –
3 | COC(=O)/C=C(\Br)C(=O)OC | < 1 µg/mL | 5 µg/mL (≈ 22.4 µM) | 3 µg/mL (≈ 13.5 µM) | 4 µg/mL | 16 µg/mL | 18 µg/mL (≈ 80.7 µM) | 20 µg/mL | 3 µg/mL | 3 µg/mL (≈ 13.5 µM) | 9 µg/mL | 14 µg/mL (≈ 62.8 µM) | 14 µg/mL | 18 µg/mL (≈ 80.7 µM) | 20 µg/mL | 12 µg/mL (≈ 53.8 µM) | 14 µg/mL | –
4 | CCOC(=O)[C@@H](F)[C@@H](Br)C(=O)OCC (relative stereo) | 2 µg/mL (≈ 7.38 µM) | 6 µg/mL (≈ 22.1 µM) | 4 µg/mL (≈ 14.8 µM) | 5 µg/mL | 12 µg/mL | 30 µg/mL (≈ 111 µM) | 40 µg/mL | 5 µg/mL | 3 µg/mL (≈ 11.1 µM) | 6 µg/mL | 12 µg/mL (≈ 44.3 µM) | 7 µg/mL | 12 µg/mL (≈ 44.3 µM) | 16 µg/mL | 4 µg/mL (≈ 14.8 µM) | 6 µg/mL | –
5 | CCOC(=O)[C@H](F)[C@@H](Br)C(=O)OCC (relative stereo) | < 1 µg/mL | 4 µg/mL (≈ 14.8 µM) | 2 µg/mL (≈ 7.38 µM) | 6 µg/mL | 20 µg/mL | 20 µg/mL (≈ 73.8 µM) | 30 µg/mL | 2 µg/mL | 2 µg/mL (≈ 7.38 µM) | 5 µg/mL | 18 µg/mL (≈ 66.4 µM) | 9 µg/mL | 7 µg/mL (≈ 25.8 µM) | 14 µg/mL | 4 µg/mL (≈ 14.8 µM) | 5 µg/mL | –
6 | CC1/C=C/C=C/C=C/C=C/C=C/C=C/C=C/C(OC2O[C@H](C)[C@@H](O)[C@H](N)[C@@H]2O)CC(O)C(C(=O)O)C(O)CC(=O)CC(O)CC(O)CC(O)CC(=O)CCCC(=O)CC(=O)OC1C(C)CC(C)C(O)CC(=O)c1ccc(N)cc1 (stereo partly drawn) | < 1 µg/mL | < 1 µg/mL | < 1 µg/mL | < 1 µg/mL | 5 µg/mL | 8 µg/mL (≈ 7.21 µM) | 10 µg/mL | < 1 µg/mL | 3 µg/mL (≈ 2.7 µM) | 9 µg/mL | 2 µg/mL (≈ 1.8 µM) | 2 µg/mL | < 1 µg/mL | 2 µg/mL | < 1 µg/mL | < 1 µg/mL | –
7 | C[C@@H]1[C@H](O)[C@@H](C)/C=C/C=C/C=C/C=C/C=C/C=C/C=C/[C@H](O[C@@H]2O[C@H](C)[C@@H](O)[C@H](N)[C@@H]2O)C[C@@H]2O[C@](O)(C[C@@H](O)C[C@@H](O)[C@H](O)CC[C@@H](O)C[C@@H](O)CC(=O)O[C@H]1C)C[C@H](O)[C@H]2C(=O)O [AMPHOTERICIN B] | < 1 µg/mL | < 1 µg/mL | < 1 µg/mL | < 1 µg/mL | < 1 µg/mL | < 1 µg/mL | < 1 µg/mL | < 1 µg/mL | < 1 µg/mL | < 1 µg/mL | < 1 µg/mL | < 1 µg/mL | < 1 µg/mL | < 1 µg/mL | < 1 µg/mL | < 1 µg/mL | –
8 | CCCCCOC(=O)[C@H](F)[C@@H](Br)C(=O)OCCCCC (relative stereo) | 12 µg/mL (≈ 33.8 µM) | – | – | – | – | – | – | – | 40 µg/mL (≈ 113 µM) | – | – | – | – | – | – | – | inhibition (Aspergillus niger [1]): inactive; inhibition (Aspergillus niger [2]): inactive; inhibition (Aspergillus niger [3]): inactive; inhibition [5]: inactive; inhibition [7]: inactive; inhibition (Aspergillus niger [8]): inactive; inhibition (Mucor mucedo [29]): inactive; inhibition (Mucor mucedo [12]): inactive; inhibition (Mucor mucedo [30]): inactive; inhibition (Mucor mucedo [31]): inactive; inhibition (Candida albicans [13]): inactive; inhibition (Candida albicans [14]): inactive; inhibition (Candida albicans [15]): inactive; inhibition (Candida albicans [16]): inactive
